What was measured:
[1] = molecular target: T1, Muscarinic acetylcholine receptor M2 (Homo sapiens) (UniProt P08172); test: Efficacy of agonist at muscarinic M2 receptor in guinea pig atrium as ratio of Ka/ED50; assay type: functional, tissue-based; conditions: Cavia porcellus; Cardiac atrium; target entry is the homologue from another species
T1 sequence (whole entry): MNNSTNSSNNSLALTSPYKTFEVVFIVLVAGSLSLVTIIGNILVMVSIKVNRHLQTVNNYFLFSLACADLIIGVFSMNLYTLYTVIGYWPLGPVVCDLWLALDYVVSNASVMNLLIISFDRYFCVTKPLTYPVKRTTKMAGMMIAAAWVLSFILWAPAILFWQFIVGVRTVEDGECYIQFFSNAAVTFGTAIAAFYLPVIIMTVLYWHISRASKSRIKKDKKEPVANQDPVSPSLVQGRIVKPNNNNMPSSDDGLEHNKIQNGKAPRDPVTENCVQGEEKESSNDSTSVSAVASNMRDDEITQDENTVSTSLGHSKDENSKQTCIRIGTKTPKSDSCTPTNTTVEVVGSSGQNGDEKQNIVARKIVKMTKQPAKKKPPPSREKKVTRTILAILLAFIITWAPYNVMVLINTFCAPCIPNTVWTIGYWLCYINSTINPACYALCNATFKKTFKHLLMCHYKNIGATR
In short: (§1)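 Functional affinity constants (Ka) obtained in the atrium and ileum preparations. Full agonists: Furchgott-Bursztyn method. Partial agonists: Waud method, comparing their concentration-response curves with arecaidine propargyl ester, with equieffective concentrations read graphically. Ka was then related to ED50.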

[2] = molecular target: Muscarinic acetylcholine receptor M3 (Cavia porcellus) (UniProt Q8VH26); test: Efficacy of agonist at muscarinic M3 receptor in guinea pig ileum as ratio of Ka/ED50; assay type: functional, tissue-based; in short: as §1
Muscarinic acetylcholine receptor M3 (Cavia porcellus), sequence (Q8VH26 1-587): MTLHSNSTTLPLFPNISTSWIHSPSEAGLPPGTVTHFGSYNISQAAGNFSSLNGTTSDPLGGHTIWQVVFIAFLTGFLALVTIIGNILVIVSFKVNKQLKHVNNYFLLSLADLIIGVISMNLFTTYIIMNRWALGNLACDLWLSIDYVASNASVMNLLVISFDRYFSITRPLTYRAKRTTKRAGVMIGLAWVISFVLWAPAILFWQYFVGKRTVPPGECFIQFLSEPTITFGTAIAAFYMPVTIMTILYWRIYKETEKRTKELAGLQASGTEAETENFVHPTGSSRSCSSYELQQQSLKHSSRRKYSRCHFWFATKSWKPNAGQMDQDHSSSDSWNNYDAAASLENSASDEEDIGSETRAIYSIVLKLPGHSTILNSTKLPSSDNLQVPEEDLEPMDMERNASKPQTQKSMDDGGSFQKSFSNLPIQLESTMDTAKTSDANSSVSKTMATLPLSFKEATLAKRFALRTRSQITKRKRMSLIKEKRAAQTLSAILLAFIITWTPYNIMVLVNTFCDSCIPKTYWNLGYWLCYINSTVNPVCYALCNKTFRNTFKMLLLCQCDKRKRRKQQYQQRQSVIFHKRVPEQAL

[3] = molecular target: T2, Muscarinic acetylcholine receptor M1 (Homo sapiens) (UniProt P11229); test: Antagonist affinity at muscarinic M1 receptor in rabbit vas deferens; assay type: functional, tissue-based; conditions: Oryctolagus cuniculus, target entry is the homologue from another species
T2 sequence (whole entry): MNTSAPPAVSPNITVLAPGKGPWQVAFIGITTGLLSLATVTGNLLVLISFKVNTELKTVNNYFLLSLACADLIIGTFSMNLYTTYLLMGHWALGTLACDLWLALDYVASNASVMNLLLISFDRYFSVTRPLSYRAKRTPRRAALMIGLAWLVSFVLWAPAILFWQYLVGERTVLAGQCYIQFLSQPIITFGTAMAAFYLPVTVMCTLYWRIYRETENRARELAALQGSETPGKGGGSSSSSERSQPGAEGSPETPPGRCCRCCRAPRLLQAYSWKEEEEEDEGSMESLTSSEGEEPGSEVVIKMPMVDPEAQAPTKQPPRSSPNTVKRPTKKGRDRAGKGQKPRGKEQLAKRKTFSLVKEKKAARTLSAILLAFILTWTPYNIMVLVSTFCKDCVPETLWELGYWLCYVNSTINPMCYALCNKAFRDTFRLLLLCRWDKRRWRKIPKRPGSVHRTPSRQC
In short: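 Field-stimulated (0.1 ms, 2 Hz, 10-15 V), contractions recorded isometrically after 1 h equilibration. Cumulative dose-response curves against p-Cl-McN-A-343 reference. Antagonists incubated 60 min before the repeat curve. Reported as pD2 (-log ED50) with intrinsic activity, or as pKb.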

[4] = molecular target: Muscarinic acetylcholine receptor M3 (Homo sapiens, UniProt P20309); test: Binding affinity to cloned human muscarinic M3 receptor expressed in CHO cells; assay type: cell-based
Muscarinic acetylcholine receptor M3, sequence (P20309 whole entry): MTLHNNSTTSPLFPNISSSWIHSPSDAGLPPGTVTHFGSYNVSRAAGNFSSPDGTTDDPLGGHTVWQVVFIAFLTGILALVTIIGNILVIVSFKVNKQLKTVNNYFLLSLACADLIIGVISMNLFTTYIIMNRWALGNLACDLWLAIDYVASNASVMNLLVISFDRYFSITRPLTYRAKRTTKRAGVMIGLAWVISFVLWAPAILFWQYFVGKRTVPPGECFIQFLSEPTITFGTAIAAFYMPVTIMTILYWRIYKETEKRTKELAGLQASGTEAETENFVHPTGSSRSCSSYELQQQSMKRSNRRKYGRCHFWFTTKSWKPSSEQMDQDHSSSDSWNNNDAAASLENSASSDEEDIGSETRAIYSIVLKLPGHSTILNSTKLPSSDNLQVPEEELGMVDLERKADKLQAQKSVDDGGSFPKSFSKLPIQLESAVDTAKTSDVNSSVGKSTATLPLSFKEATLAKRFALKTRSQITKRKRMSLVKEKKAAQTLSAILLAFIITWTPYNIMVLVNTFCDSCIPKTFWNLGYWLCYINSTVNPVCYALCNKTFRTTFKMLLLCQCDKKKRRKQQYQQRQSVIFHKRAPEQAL

[5] = molecular target: T3, Muscarinic acetylcholine receptor M4 (Homo sapiens) (UniProt P08173); test: Antagonist affinity at muscarinic M4 receptor in guinea pig lung strips; assay type: functional; conditions: Cavia porcellus, target entry is the homologue from another species
T3 sequence (whole entry): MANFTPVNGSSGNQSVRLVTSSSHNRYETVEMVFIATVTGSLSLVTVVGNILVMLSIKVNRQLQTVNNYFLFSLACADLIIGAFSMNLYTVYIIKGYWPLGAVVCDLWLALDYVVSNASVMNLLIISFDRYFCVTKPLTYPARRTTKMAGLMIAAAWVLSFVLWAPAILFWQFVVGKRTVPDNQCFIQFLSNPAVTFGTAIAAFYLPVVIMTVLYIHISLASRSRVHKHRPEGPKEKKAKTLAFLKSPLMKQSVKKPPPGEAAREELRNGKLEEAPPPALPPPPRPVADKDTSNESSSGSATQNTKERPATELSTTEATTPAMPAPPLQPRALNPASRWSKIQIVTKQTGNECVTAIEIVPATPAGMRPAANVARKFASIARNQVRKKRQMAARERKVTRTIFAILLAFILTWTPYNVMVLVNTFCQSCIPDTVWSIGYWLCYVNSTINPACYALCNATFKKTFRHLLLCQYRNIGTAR
In short: (§2)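 Isolated guinea pig tissue contractions, measured against arecaidine propargyl ester control curves. Agonists: cumulative dose-response curve after a 30 min wash, responses as % of the control maximum. Antagonists: 60 min incubation, then a new agonist curve. Parallel time-control tissues were run. Values expressed as pD2 (-log ED50) with intrinsic activity, or as pKb (-log Kb).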

[6] = molecular target: T4, Muscarinic acetylcholine receptor M4 (Homo sapiens, UniProt P08173); test: Binding affinity to cloned human muscarinic M4 receptor expressed in CHO cells; assay type: cell-based
T4 sequence (P08173 whole entry): T3 sequence (whole entry)
In short: (§3)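 Membranes from CHO cells stably expressing human hm2, hm4 or hm5 receptors, at 70, 50 and 25 µg/mL protein respectively. 0.2 nM [3H]NMS displaced by unlabelled ligand for 120 min at room temperature, in 25 mM sodium phosphate with 5 mM MgCl2, pH 7.4. Rapid filtration, then scintillation counting. Mean of at least three experiments.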

[7] = molecular target: T1, Muscarinic acetylcholine receptor M2 (Homo sapiens); test: Agonist potency at muscarinic M2 receptor in guinea pig atrium; assay type: functional, tissue-based; conditions: Cavia porcellus; Cardiac atrium; target entry is the homologue from another species
In short: (§4)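 Guinea pig left atria in PSS at 30 °C, paced by square-wave pulses (1 ms, 1 Hz, 5-10 V). Inotropic force recorded isometrically after 2 h equilibration, with cumulative dose-response curves to arecaidine propargyl ester as reference. Antagonists incubated 60 min after a 30 min wash, then the curve was repeated. Values given as pD2 with intrinsic activity, or as pKb.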

[8] = molecular target: Muscarinic acetylcholine receptor M3 (Cavia porcellus) (UniProt Q8VH26); test: Agonist potency at muscarinic M3 receptor in guinea pig ileum; assay type: functional, tissue-based; in short: as §2
[9] = molecular target: T5, Muscarinic acetylcholine receptor M1 (Homo sapiens, UniProt P11229); test: Binding affinity to cloned human muscarinic M1 receptor expressed in CHO cells; assay type: cell-based
T5 sequence (P11229 whole entry): T2 sequence (whole entry)

[10] = molecular target: T6, Muscarinic acetylcholine receptor M2 (Homo sapiens, UniProt P08172); test: Binding affinity to cloned human muscarinic M2 receptor expressed in CHO cells; assay type: cell-based; in short: as §3
T6 sequence (P08172 whole entry): T1 sequence (whole entry)

[11] = molecular target: T7, Muscarinic acetylcholine receptor M5 (Homo sapiens, UniProt P08912); test: Binding affinity to cloned human muscarinic M5 receptor expressed in CHO cells; assay type: cell-based; in short: as §3
T7 sequence (P08912 whole entry): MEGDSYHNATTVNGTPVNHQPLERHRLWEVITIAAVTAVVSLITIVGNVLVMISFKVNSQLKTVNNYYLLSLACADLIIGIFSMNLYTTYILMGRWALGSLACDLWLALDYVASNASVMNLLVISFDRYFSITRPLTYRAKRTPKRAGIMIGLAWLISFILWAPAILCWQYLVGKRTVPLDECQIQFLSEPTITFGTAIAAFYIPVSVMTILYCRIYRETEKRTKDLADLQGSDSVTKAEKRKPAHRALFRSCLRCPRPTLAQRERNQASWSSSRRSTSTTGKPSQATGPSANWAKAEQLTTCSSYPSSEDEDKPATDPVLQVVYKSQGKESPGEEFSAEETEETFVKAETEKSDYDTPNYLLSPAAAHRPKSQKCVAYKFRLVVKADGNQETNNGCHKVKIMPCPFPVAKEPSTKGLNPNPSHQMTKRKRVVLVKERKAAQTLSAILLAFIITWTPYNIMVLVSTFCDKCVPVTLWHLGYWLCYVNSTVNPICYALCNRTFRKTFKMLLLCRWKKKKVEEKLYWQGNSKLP

[12] = molecular target: Muscarinic acetylcholine receptor M3 (Cavia porcellus) (UniProt Q8VH26); test: Antagonist affinity at muscarinic M3 receptor in guinea pig ileum; assay type: functional, tissue-based; in short: as §2
[13] = molecular target: T1, Muscarinic acetylcholine receptor M2 (Homo sapiens); test: Antagonist affinity at muscarinic M2 receptor in guinea pig atrium; assay type: functional, tissue-based; conditions: Cavia porcellus; Cardiac atrium; target entry is the homologue from another species; in short: as §4

| Structure (SMILES) | Ratio [1] | Ratio [2] | pKb [3] | Ki [4] | pKb [5] | Ki [6] | -logKa [7] | Activity [7] | pD2 [7] | -logKa [8] | Activity [8] | pD2 [8] | Ki [9] | Ki [10] | Ki [11] | pKb [12] | pKb [13] |
| --- | --- | --- | --- | --- | --- | --- | --- | --- | --- | --- | --- | --- | --- | --- | --- | --- | --- |
| C[C@@H]1O[C@H]([C@H]2CCC[N+]2(C)C)C[S@@+]1[O-] | 12 | 7 | < 5 | > 100 µM | < 5 | > 100 µM | 5.11 | 0.58 | 6.11 | 4.87 | 1 | 5.58 | > 100 µM | 9.33 µM | > 100 µM | – | – |
| C[C@@H]1O[C@H]([C@@H]2CCC[N+]2(C)C)C[S@+]1[O-] | 84 | – | < 5 | > 100 µM | < 5 | > 100 µM | 6.13 | 0.41 | 7.65 | – | 0 | – | > 100 µM | 51.3 µM | > 100 µM | < 5 | – |
| C[C@@H]1O[C@H]([C@@H]2CCCN2C)C[S@+]1[O-] | – | – | < 5 | > 100 µM | < 5 | > 100 µM | – | 0 | – | – | 0 | – | > 100 µM | 89.1 µM | > 100 µM | < 5 | < 5 |
| C[C@H]1O[C@@H](C[N+](C)(C)C)C[S+]1[O-] (single isomer, unassigned; (-)) | 28 | 37 | – | – | – | – | 5.22 | – | 6.66 | 5.38 | – | 6.95 | – | – | – | – | – |
| C[C@H]1O[C@@H]([C@@H]2CCC[N+]2(C)C)C[S@@+]1[O-] (stereo in doubt; (-)-6) | – | – | – | > 100 µM | – | > 100 µM | – | – | – | – | – | – | > 100 µM | 28.8 µM | > 100 µM | – | – |
| C[C@H]1O[C@@H]([C@@H]2CCC[N+]2(C)C)C[S@+]1[O-] | – | – | < 5 | > 100 µM | < 5 | > 100 µM | – | 0 | – | – | 0 | – | > 100 µM | 77.6 µM | > 100 µM | < 5 | < 5 |
| C[C@H]1O[C@@H]([C@@H]2CCC[N+]2(C)C)C[S@@+]1[O-] (stereo in doubt; (+)-7) | – | – | < 5 | – | < 5 | – | – | 0 | – | – | 0 | – | – | – | – | < 5 | < 5 |
| C[C@@H]1O[C@H]([C@H]2CCCN2C)C[S@+]1[O-] | – | – | – | > 100 µM | – | > 100 µM | – | – | – | – | – | – | > 100 µM | > 100 µM | > 100 µM | – | – |
| C[C@H]1O[C@@H]([C@H]2CCCN2C)C[S@@+]1[O-] | – | – | – | > 100 µM | – | > 100 µM | – | – | – | – | – | – | > 100 µM | > 100 µM | > 100 µM | – | – |
| C[C@@H]1O[C@H]([C@H]2CCCN2C)C[S@@+]1[O-] | – | – | – | > 100 µM | – | > 100 µM | – | – | – | – | – | – | > 100 µM | > 100 µM | > 100 µM | – | – |

Source: ChEMBL document CHEMBL1138195, “Highly chiral muscarinic ligands: the discovery of (2S,2'R,3'S,5'R)-1-methyl-2-(2-methyl-1,3-oxathiolan-5-yl)pyrrolidine 3-sulfoxide methyl iodide, a potent, functionally selective, M2 partial agonist” (J Med Chem, 2006)
